Reference: ChEMBL document CHEMBL2311431, “Synthesis and biological evaluation of some 5-arylidene-2-(1,3-thiazol-2-ylimino)-1,3-thiazolidin-4-ones as dual anti-inflammatory/antimicrobial agents” (Bioorg Med Chem, 2013)
pIC50: −log10 of the molar value. Converted amounts (≈) assume the structure as drawn. The source made the active and inactive calls. The calls are words filed in the database; no cut-off is given here.

Key:
Aspergillus niger [1] = test: Fungicidal activity against Aspergillus niger ATCC 6275 after 72 hrs by serial subcultivation method; format: functional; conditions: ATCC 6275, 72 h
Aspergillus niger [2] = test: Antifungal activity against Aspergillus niger ATCC 6275 after 72 hrs by serial dilution technique; format: functional; conditions: ATCC 6275, 72 h
Procedure, shortened: (§1)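 Serial dilution in malt broth; compounds from 1 mg/ml stocks in 5% DMSO; 72 h at 28 °C. MIC is the lowest concentration with no visible growth under a binocular microscope. Run in duplicate, repeated three times.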

Aspergillus fumigatus [3] = test: Fungicidal activity against Aspergillus fumigatus after 72 hrs by serial subcultivation method; format: functional
Aspergillus flavus [4] = test: Fungicidal activity against Aspergillus flavus ATCC 9643 after 72 hrs by serial subcultivation method; format: functional; conditions: ATCC 9643, 72 h
Trichoderma viride [5] = test: Fungicidal activity against Trichoderma viride IAM 5061 after 72 hrs by serial subcultivation method; format: functional; conditions: IAM 5061, 72 h
Penicillium ochrochloron [6] = test: Fungicidal activity against Penicillium ochrochloron ATCC 9112 after 72 hrs by serial subcultivation method; format: functional; conditions: ATCC 9112, 72 h
Aspergillus flavus [7] = test: Antifungal activity against Aspergillus flavus ATCC 9643 after 72 hrs by serial dilution technique; format: functional; conditions: ATCC 9643, 72 h; procedure, shortened: as §1
Talaromyces funiculosus [8] = test: Fungicidal activity against Penicillium funiculosum ATCC 36839 after 72 hrs by serial subcultivation method; format: functional; conditions: ATCC 36839, 72 h
Aspergillus fumigatus [9] = test: Antifungal activity against Aspergillus fumigatus after 72 hrs by serial dilution technique; format: functional; procedure, shortened: as §1
Trichoderma viride [10] = test: Antifungal activity against Trichoderma viride IAM 5061 after 72 hrs by serial dilution technique; format: functional; conditions: IAM 5061, 72 h; procedure, shortened: as §1
Penicillium ochrochloron [11] = test: Antifungal activity against Penicillium ochrochloron ATCC 9112 after 72 hrs by serial dilution technique; format: functional; conditions: ATCC 9112, 72 h; procedure, shortened: as §1
Talaromyces funiculosus [12] = test: Antifungal activity against Penicillium funiculosum ATCC 36839 after 72 hrs by serial dilution technique; format: functional; conditions: ATCC 36839, 72 h; procedure, shortened: as §1
Escherichia coli [13] = test: Bactericidal activity against Escherichia coli ATCC 35210 after 72 hrs by serial subcultivation method; format: functional; conditions: ATCC 35210, 72 h
Pseudomonas aeruginosa [14] = test: Bactericidal activity against Pseudomonas aeruginosa ATCC 27853 after 72 hrs by serial subcultivation method; format: functional; conditions: ATCC 27853, 72 h
Listeria monocytogenes [15] = test: Bactericidal activity against Listeria monocytogenes NCTC 7973 after 72 hrs by serial subcultivation method; format: functional; conditions: NCTC 7973, 72 h
Bacillus cereus [16] = test: Bactericidal activity against Bacillus cereus clinical isolate after 72 hrs by serial subcultivation method; format: functional
Micrococcus flavus [17] = test: Bactericidal activity against Micrococcus flavus ATCC 10240 after 72 hrs by serial subcultivation method; format: functional; conditions: ATCC 10240, 72 h
Staphylococcus aureus [18] = test: Bactericidal activity against Staphylococcus aureus ATCC 6538 after 72 hrs by serial subcultivation method; format: functional; conditions: ATCC 6538, 72 h
Escherichia coli [19] = test: Antibacterial activity against Escherichia coli ATCC 35210 after 24 hr by microdilution test; format: functional; conditions: ATCC 35210, 24 h
Procedure, shortened: (§2)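 Broth microdilution in LB medium, about 1.0×10^4 cfu per well; compounds from 1 mg/ml stocks in 5% DMSO. Incubated 24 h. MIC is the lowest concentration with no visible growth under a binocular microscope. Run in duplicate, repeated three times.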

Listeria monocytogenes [20] = test: Antibacterial activity against Listeria monocytogenes NCTC 7973 after 24 hr by microdilution test; format: functional; conditions: NCTC 7973, 24 h; procedure, shortened: as §2
Pseudomonas aeruginosa [21] = test: Antibacterial activity against Pseudomonas aeruginosa ATCC 27853 after 24 hr by microdilution test; format: functional; conditions: ATCC 27853, 24 h; procedure, shortened: as §2
Micrococcus flavus [22] = test: Antibacterial activity against Micrococcus flavus ATCC 10240 after 24 hr by microdilution test; format: functional; conditions: ATCC 10240, 24 h; procedure, shortened: as §2
Bacillus cereus [23] = test: Antibacterial activity against Bacillus cereus clinical isolate after 24 hr by microdilution test; format: functional; procedure, shortened: as §2
Staphylococcus aureus [24] = test: Antibacterial activity against Staphylococcus aureus ATCC 6538 after 24 hr by microdilution test; format: functional; conditions: ATCC 6538, 24 h; procedure, shortened: as §2
Mus musculus = test: Antiinflammatory activity in AKR mouse assessed as inhibition of carrageenan-induced paw edema at 0.01 mmol/kg, ip measured after 3.5 hrs of carrageenan-challenge; format: functional
Procedure, shortened: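 AKR mice of both sexes (pregnant females excluded), 6-10 per group, fasted during the experiment. Edema induced by intradermal 0.05 mL of 2% carrageenin into the right hind paw. Compound given at 0.01 mmol/kg ip, suspended in water with Tween-80, at the same time as carrageenin.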

[25] = biological target: T1, Prostaglandin G/H synthase 1 (Ovis aries) (UniProt P05979); test: Inhibition of ovine COX1 assessed as inhibition of PGF2a production by enzyme immunoassay; design: concentration or dose not given beside the values
T1 sequence (whole entry): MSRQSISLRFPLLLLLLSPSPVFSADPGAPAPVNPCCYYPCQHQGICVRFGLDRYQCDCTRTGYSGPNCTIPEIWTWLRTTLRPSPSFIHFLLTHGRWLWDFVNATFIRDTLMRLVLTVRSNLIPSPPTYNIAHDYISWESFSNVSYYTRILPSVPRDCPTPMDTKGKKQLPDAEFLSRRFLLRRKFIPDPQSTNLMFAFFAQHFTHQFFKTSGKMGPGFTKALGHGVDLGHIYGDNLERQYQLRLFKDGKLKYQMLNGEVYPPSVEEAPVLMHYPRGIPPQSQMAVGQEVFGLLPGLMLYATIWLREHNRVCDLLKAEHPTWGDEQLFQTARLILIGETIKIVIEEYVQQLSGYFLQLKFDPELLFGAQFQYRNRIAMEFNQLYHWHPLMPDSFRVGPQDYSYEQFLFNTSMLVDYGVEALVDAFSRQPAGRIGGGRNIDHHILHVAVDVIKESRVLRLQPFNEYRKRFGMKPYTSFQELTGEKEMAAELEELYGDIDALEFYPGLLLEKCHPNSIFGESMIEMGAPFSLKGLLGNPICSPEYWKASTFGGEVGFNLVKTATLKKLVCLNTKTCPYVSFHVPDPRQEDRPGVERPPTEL
Procedure, shortened: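 Ovine COX-1 from a commercial screening kit, tested with 0.1 µM arachidonic acid, which is below the saturating level. COX-derived PGH2 is reduced by SnCl2 to PGF2a, quantified by enzyme immunoassay with a broad prostaglandin antibody. At least triplicate.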

[26] = Inhibition of soybean lipoxygenase assessed as inhibition of sodium linolate conversion to 13-hydroperoxylinoleic acid after 4 mins by spectrophotometry; design: species or system Glycine max; conditions: read-out: IC50

SMILES	MFC (Aspergillus niger [1]) [µM]	MIC (Aspergillus niger [2]) [µM]	MFC (Aspergillus fumigatus [3]) [µM]	MFC (Aspergillus flavus [4]) [µM]	MFC (Trichoderma viride [5]) [µM]	MFC (Penicillium ochrochloron [6]) [µM]	MIC (Aspergillus flavus [7]) [µM]	MFC (Talaromyces funiculosus [8]) [µM]	MIC (Aspergillus fumigatus [9]) [µM]	MIC (Trichoderma viride [10]) [µM]	MIC (Penicillium ochrochloron [11]) [µM]	MIC (Talaromyces funiculosus [12]) [µM]	MBC (Escherichia coli [13]) [µM]	MBC (Pseudomonas aeruginosa [14]) [µM]	MBC (Listeria monocytogenes [15]) [µM]	MBC (Bacillus cereus [16]) [µM]	MBC (Micrococcus flavus [17]) [µM]	MBC (Staphylococcus aureus [18]) [µM]	MIC (Escherichia coli [19]) [µM]	MIC (Listeria monocytogenes [20]) [µM]	further results
O=C1N/C(=N\c2nc(-c3ccccc3)cs2)S/C1=C\c1ccccc1Cl	23.4 (≈ 9.31 µg/mL)	17.6 (≈ 7 µg/mL)	23.4 (≈ 9.31 µg/mL)	23.4 (≈ 9.31 µg/mL)	23.4 (≈ 9.31 µg/mL)	23.4 (≈ 9.31 µg/mL)	17.6 (≈ 7 µg/mL)	23.4 (≈ 9.31 µg/mL)	17.6 (≈ 7 µg/mL)	11.7 (≈ 4.66 µg/mL)	11.7 (≈ 4.66 µg/mL)	17.6 (≈ 7 µg/mL)	100 (≈ 39.8 µg/mL)	100 (≈ 39.8 µg/mL)	25 (≈ 9.95 µg/mL)	25 (≈ 9.95 µg/mL)	25 (≈ 9.95 µg/mL)	100 (≈ 39.8 µg/mL)	50 (≈ 19.9 µg/mL)	25 (≈ 9.95 µg/mL)	MIC (Pseudomonas aeruginosa [21]): 50 µM (≈ 19.9 µg/mL); MIC (Micrococcus flavus [22]): 25 µM (≈ 9.95 µg/mL); MIC (Bacillus cereus [23]): 25 µM (≈ 9.95 µg/mL); MIC (Staphylococcus aureus [24]): 50 µM (≈ 19.9 µg/mL)
CC1(C)S[C@@H]2[C@H](NC(=O)[C@H](N)c3ccccc3)C(=O)N2[C@H]1C(=O)O [AMPICILLIN]													492 (≈ 172 µg/mL)	1240 (≈ 433 µg/mL)	744 (≈ 260 µg/mL)	372 (≈ 130 µg/mL)	372 (≈ 130 µg/mL)	372 (≈ 130 µg/mL)	372 (≈ 130 µg/mL)	372 (≈ 130 µg/mL)	MIC (Pseudomonas aeruginosa [21]): 744 µM (≈ 260 µg/mL); MIC (Micrococcus flavus [22]): 248 µM (≈ 86.7 µg/mL); MIC (Bacillus cereus [23]): 248 µM (≈ 86.7 µg/mL); MIC (Staphylococcus aureus [24]): 248 µM (≈ 86.7 µg/mL)
CC(Cc1ccc(O)c(O)c1)C(C)Cc1ccc(O)c(O)c1 (stereo not given) [NORDIHYDROGUAIARETIC ACID]																					inhibition (Mus musculus): inactive; inhibition [25]: inactive; pIC50 [26]: 4.49
CN[C@@H]1[C@H](O[C@H]2[C@H](O[C@H]3[C@H](O)[C@@H](O)[C@H](N=C(N)N)[C@@H](O)[C@@H]3N=C(N)N)O[C@@H](C)[C@]2(O)C=O)O[C@@H](CO)[C@H](O)[C@H]1O [STREPTOMYCIN]													344 (≈ 200 µg/mL)	344 (≈ 200 µg/mL)	516 (≈ 300 µg/mL)	86 (≈ 50 µg/mL)	172 (≈ 100 µg/mL)	344 (≈ 200 µg/mL)	172 (≈ 100 µg/mL)	258 (≈ 150 µg/mL)	MIC (Pseudomonas aeruginosa [21]): 172 µM (≈ 100 µg/mL); MIC (Micrococcus flavus [22]): 86 µM (≈ 50 µg/mL); MIC (Bacillus cereus [23]): 43 µM (≈ 25 µg/mL); MIC (Staphylococcus aureus [24]): 172 µM (≈ 100 µg/mL)
CC(=O)N1CCN(c2ccc(OCC3COC(Cn4ccnc4)(c4ccc(Cl)cc4Cl)O3)cc2)CC1 (stereo not given) [KETOCONAZOLE]	950 (≈ 505 µg/mL)	380 (≈ 202 µg/mL)	950 (≈ 505 µg/mL)	3800 (≈ 2020 µg/mL)	5700 (≈ 3030 µg/mL)	3800 (≈ 2020 µg/mL)	2850 (≈ 1510 µg/mL)	950 (≈ 505 µg/mL)	380 (≈ 202 µg/mL)	4750 (≈ 2520 µg/mL)	3800 (≈ 2020 µg/mL)	380 (≈ 202 µg/mL)									
c1ccc(-c2ccc(C(c3ccccc3)n3ccnc3)cc2)cc1 (stereo not given) [BIFONAZOLE]	640 (≈ 199 µg/mL)	480 (≈ 149 µg/mL)	640 (≈ 199 µg/mL)	640 (≈ 199 µg/mL)	800 (≈ 248 µg/mL)	640 (≈ 199 µg/mL)	480 (≈ 149 µg/mL)	800 (≈ 248 µg/mL)	480 (≈ 149 µg/mL)	640 (≈ 199 µg/mL)	480 (≈ 149 µg/mL)	640 (≈ 199 µg/mL)									
